Hits are enriched below; roughly 0.9% of the tested compounds scored in any of these assays.
Tn7 DDE FP = inhibitors of Tn7 peptide binding to fibrin DD(E), primary screen, biochemical, fluorescence polarization, human fibrin, Tn7 probe; 0.13% of 370,000 active; inhibition, % at 8.3 µM; FP displacement of FITC-Tn7 peptide from fibrin DD(E); 0% = median of compound wells per plate; Fibrinogen beta chain (Homo sapiens), P02675;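 active = inhibition above the mean of compounds falling within the control limits plus 3 SD of them, cut at about 14% in these data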
Target sequence (P02675 whole entry, looked up): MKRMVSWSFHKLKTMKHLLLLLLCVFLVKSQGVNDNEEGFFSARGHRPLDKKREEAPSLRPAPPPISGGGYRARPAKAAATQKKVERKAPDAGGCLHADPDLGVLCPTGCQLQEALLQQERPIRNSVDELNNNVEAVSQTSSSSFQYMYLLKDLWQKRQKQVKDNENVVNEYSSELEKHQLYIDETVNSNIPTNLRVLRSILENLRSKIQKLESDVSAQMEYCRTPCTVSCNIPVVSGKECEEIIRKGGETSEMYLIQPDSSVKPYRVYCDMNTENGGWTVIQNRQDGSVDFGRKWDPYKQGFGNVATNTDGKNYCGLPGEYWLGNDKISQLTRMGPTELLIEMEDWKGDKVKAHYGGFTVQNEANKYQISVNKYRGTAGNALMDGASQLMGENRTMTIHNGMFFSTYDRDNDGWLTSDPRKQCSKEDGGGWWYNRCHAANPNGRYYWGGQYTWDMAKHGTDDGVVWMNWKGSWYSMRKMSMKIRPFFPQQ
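Assay system: Human fibrin DD(E) protein | Medium: Tris buffer with calcium and detergent, pH 7.8 | Reagent: 0.1 µM fluorescent Tn7 | Compound dosing: Single point at 8.3 µM | Times: 10 min preincubation, 3 h with tracer, room temperature | Detection: Fluorescence polarization of the labelled Tn7 tracer | Controls: Aha-Tn7 high control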
DAGLB inh = DAGLB lipase inhibitors, primary screen, biochemical, fluorescence, HTS | 0.059% of 340,000 active | inhibition, % at 5.17 µM | HEK293T DAGLB membrane lysate, EnzChek fluorogenic substrate; in the data active = inhibition above about 34%
MT1-MMP act inh = blockers of MT1-MMP proenzyme processing, primary screen, HT1080 RFP-PRO-GFP cells, GFP/RFP fluorescence; GFP/RFP ratio fluorescence, overnight; percent of plate control window, DMSO zero; GFP/RFP ratio change, % at 20 µM; 0.061% of 360,000 active; AID 651647, 2012;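 active = GFP/RFP ratio change of at least 30% with cell ATP level not reduced by more than half and red fluorescence within 50% of control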
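Test system: HT1080 RFP-PRO-GFP cells; Benchmarks: DMSO and RFP-L50D-GFP cell wells; Timing: cells overnight before dosing, compound overnight, 37 °C, 5% CO2; Compound: one 20 µM compound dose with 1% DMSO; Read-out: GFP/RFP fluorescence ratio.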
SKN-1 block = suppressors of acrylamide-induced Pgst-4::GFP reporter in worms, primary screen, SKN-1 inhibitor project, whole organism, uHTS, GFP/RFP fluorescence ratio, strain VP596; C. elegans VP596 Pgst-4::GFP/RFP ratio, 24 h; inhibition, % at 21.8 µM; 0.49% of 360,000 active; AID 624304, 2012;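 active = interference check ratio from 0.5 to 1.5 plus GFP to RFP signal ratio inhibition reaching or exceeding a fixed threshold, cut at about 30% in these data, passing the limit was not always enough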
PolyA inhibitor = polyadenylation inhibitors in yeast reporter cells, primary screen, luminescence, S. cerevisiae. S. cerevisiae SKY197-pL101 polyadenylation reporter, beta-gal luminescence; efflux-impaired pdr1/pdr3 knockout yeast; score 100 = 6 SD above DMSO. activity score, % at 12 µM. AID 1875, 2009. 0.02% of 300,000 active;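 active = lowest replicate activity score at least 50, where 100 means six control SD above control mean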;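 note: yeast exposed to compound for 9 h at 30 °C; higher score means more reporter readthrough which indicates perturbed polyadenylation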
DDE Tn6 FP inh = inhibitors of Tn6 peptide binding to fibrin DD(E), primary screen, biochemical, fluorescence polarization, human fibrin, Tn6 probe; Fibrinogen beta chain (Homo sapiens), P02675; Fibrin DD(E) TRITC-Tn6 fluorescence polarization displacement; inhibition, % at 8.3 µM; 0.21% of 370,000 active;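 active = inhibition above a per-campaign cutoff: mean of compounds within control limits plus 3 SD, cut at about 15% in these data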
DAGLB confirm = DAGLB lipase inhibitors, retest, confirmation, biochemical, fluorescence, HEK293T membranes | HEK293T DAGLB membrane lysate, EnzChek fluorogenic substrate | shares compounds with DAGLB inh | inhibition, % at 5.17 µM | 73% of 190 active;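 active = mean inhibition over triplicate wells above a set limit taken from the primary lipase screen, cut at about 34% in these data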
MT1-MMP act val = MT1-MMP activation inhibitors, hit retest, confirmation, single concentration, fluorescence, HT1080 RFP-PRO-GFP cells | shares compounds with MT1-MMP act inh | GFP and RFP fluorescence ratio, overnight | inhibition, % at 20 µM | 10% of 200 active | AID 652235, 2013;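 active = inhibition of at least 50% in the primary cell screen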
Tn7 DDE conf = inhibitors of Tn7 peptide binding to fibrin DD(E), confirmation, biochemical, fluorescence polarization, human fibrin, Tn7 probe | shares compounds with Tn7 DDE FP | FP displacement of TRITC-Tn7 peptide from DD(E); 0% set at plate's compound-well median | inhibition, % at 8.3 µM | 5% of 460 active;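 active = inhibition above the campaign cutoff, the mean of compounds within control limits plus 3 SD, cut at about 14% in these data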;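 note: displacers lower polarization since freed probe rises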
Tn7 DDE ctr = DD(E)-Tn7 binding inhibition, counter-screen; AID 720633; 3% of 460 active; shares compounds with Tn7 DDE FP; fibrin DD(E), TRITC-Tn7 probe displacement, fluorescence polarization; inhibition, % at 8.3 µM;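 active = inhibition above the cutoff, the mean of compounds lying between the control bounds plus 3 SD of those compounds, cut at about 17% in these data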
Hits are given with their value; 0 = inactive; - = not tested or not shown.

SMILES | Tn7 DDE FP | DAGLB inh | MT1-MMP act inh | SKN-1 block | PolyA inhibitor | DDE Tn6 FP inh | others
CCOc1ccc2nc(N=Nc3c(O)[nH]c(=O)[nH]c3=O)sc2c1 | 0 | 0 | 0 | 0 | 0 | 0
Cc1ccc(C(=O)NCCN2CCC3(CC2)C(=O)NCN3c2ccccc2)cc1 | 0 | - | - | - | - | 0
N#CCC[C@H]1CC[C@]2(CCCN(Cc3ccccn3)C2)O1 | 0 | - | - | - | - | 0
CCCCCCn1c(N)c(C(=O)NCCN2CCOCC2)c2nc3ccccc3nc21 | 0 | 0 | 0 | 0 | 0 | 0
CC(C)C(NC(=O)OCc1ccccc1)P(=O)(Oc1ccccc1)Oc1ccccc1 (stereo not drawn) | 0 | - | - | - | - | 0
O=C(CF)NC(Nc1cccc2cccnc12)C(Cl)(Cl)Cl (stereo not drawn) | 0 | 0 | 49 | 0 | 0 | 0 | MT1-MMP act val=0
COC(=O)C1=C(c2ccc(OC(F)(F)F)cc2)C[C@@H]2CC[C@H]1N2C(=O)NCCc1ccccc1 | 0 | 0 | 31 | 0 | - | 0 | MT1-MMP act val=0
O=C(O)c1cccc2c1NC(C(=O)O)C1CC(Sc3ccccc3[N+](=O)[O-])C(Cl)C21 (stereo not drawn) | 0 | 39 | 38 | 0 | - | 0 | DAGLB confirm=0;MT1-MMP act val=0
NC(Cc1ccccc1)[P+](=O)O (stereo not drawn) | 0 | - | - | - | - | 0
CCOc1ccc2nc(N=Nc3c(O)[nH]c(=S)[nH]c3=O)sc2c1 | 0 | 0 | 59 | 0 | 0 | 0 | MT1-MMP act val=0
CC[C@H](C)[C@@H]1OC(=O)[C@H](C(C)C)N(C)C(=O)[C@H](C(C)C)NC(=O)[C@@H](C)[C@@H](CCCC#CBr)OC(=O)[C@H](C(C)C)N(C)C(=O)C2CCCN2C1=O (stereo partly drawn) | 0 | - | - | - | - | 0
CC1=NCCc2c1[nH]c1cc(O)ccc21 | 76 | 0 | 0 | 0 | - | 0 | Tn7 DDE conf=35;Tn7 DDE ctr=0
CCCCOc1nc2ccccc2c(=O)n1-c1ccccc1 | 15 | 0 | 0 | 0 | 0 | 0 | Tn7 DDE conf=0;Tn7 DDE ctr=0
O=C1CC[C@@]2(O)[C@H]3Cc4ccc(O)c5c4[C@@]2(CCN3CC2CC2)C1O5 (stereo partly drawn) | 0 | - | - | - | - | 0
O=C(N/N=C/c1c(O)n(Cc2ccccc2)c(=O)[nH]c1=O)c1ccccc1O | 0 | 0 | 0 | 37 | 0 | 0
COc1ccc2[nH]cc(CCNCc3cccnc3)c2c1 | 0 | 0 | 0 | 0 | 0 | 0
COc1ccc2c3c([nH]c2c1)C(C)=NCC3 | 0 | 0 | 0 | 0 | 0 | 0
CCCCCn1c(N)c(C(=O)NCCN2CCOCC2)c2nc3ccccc3nc21 | 0 | 0 | 0 | 34 | 0 | 0
CCC(NC(=O)OCc1ccccc1)P(=O)(Oc1ccccc1)Oc1ccccc1 (stereo not drawn) | 0 | - | - | - | - | 0
COc1cc2c(cc1OC)-c1c3c(cc4c1[C@@H](C2)N(C)CC4)OCO3 | 0 | 0 | 33 | 0 | 0 | 0 | MT1-MMP act val=0
COc1ccc2[nH]c(C)c(CCNCc3cccnc3)c2c1 | 18 | 0 | 0 | 0 | - | 0 | Tn7 DDE conf=0;Tn7 DDE ctr=0
NP(=O)(OCCCCc1ccccc1)Oc1ccccc1Cl (stereo not drawn) | 0 | 39 | 0 | 0 | 0 | 0 | DAGLB confirm=40
C=CCN1C(=O)/C(=C/c2cccs2)C(=O)NC1=S | 0 | 0 | 35 | 0 | 0 | 0 | MT1-MMP act val=0
O=c1[nH]c(=S)n(C2CC2)c(O)c1C=Nc1cccc(C(F)(F)F)c1 | 14 | 0 | 0 | 0 | 0 | 0 | Tn7 DDE conf=0;Tn7 DDE ctr=0
CN(C)c1ccc(/C=C/C=C/c2sc3ccccc3[n+]2C)cc1 | 0 | 0 | 0 | 0 | 0 | 0
SMILES | Tn7 DDE FP | DAGLB inh | MT1-MMP act inh | SKN-1 block | PolyA inhibitor | DDE Tn6 FP inh | others
CCCCC12CNCC(C)(CNC1)C2=O | 17 | 0 | 0 | 0 | 0 | 0 | Tn7 DDE conf=0;Tn7 DDE ctr=0
CC(=O)c1ccc2c(c1)C1C(Cl)C(Sc3ccccc3[N+](=O)[O-])CC1C(C(=O)O)N2 (stereo not drawn) | 0 | 36 | 45 | 0 | - | 0 | DAGLB confirm=0
O=c1[nH]cc(N(CCCl)CCCl)c(=O)[nH]1 | 0 | - | - | - | - | 0
COC(=O)C1(N(C)c2ccccc2)CCN(Cc2ccccc2)CC1 | 0 | - | - | - | - | 0
COc1ccc2c3c([nH]c2c1)[C@H](C=C(C)C)N1C(=O)[C@@H]2CCCN2C(=O)[C@@H]1C3 | 0 | - | - | - | - | 0
CC(C)OC(=O)c1c(N)n(CC2CCCO2)c2nc3ccccc3nc12 (stereo not drawn) | 0 | 0 | 37 | 0 | 0 | 0 | MT1-MMP act val=0
O=C(N/N=C/c1c(O)n(Cc2ccc(F)cc2)c(=O)[nH]c1=O)c1ccccc1O | 0 | 0 | 0 | 0 | 0 | 0
COP(=O)(C(=O)Nc1ccccc1)C(CC(C)C)NC(=O)OCc1ccccc1 (stereo not drawn) | 0 | - | - | - | - | 0
S=P(c1ccccc1)(c1ccccc1)c1cnc2ccccn12 | 0 | - | - | - | - | 0
Brc1csc(N2CCNCC2)n1 | 0 | - | - | - | - | 0
CC(C)CCOC(=O)c1c(N)n(CC2CCCO2)c2nc3ccccc3nc12 (stereo not drawn) | 0 | 0 | 0 | 0 | 0 | 0
CC[n+]1c(/C=C/C=C/c2ccc(N(C)C)cc2)sc2ccccc21 | 0 | 0 | 0 | 0 | 0 | 73
CC[n+]1c(/C=C/N(C)c2ccccc2)sc2ccc(Cl)cc21 | 0 | 0 | 52 | 0 | 0 | 0 | MT1-MMP act val=0
O=c1[nH]c(=S)n(-c2ccccc2)c(O)c1/C=N/N1CCCCC1c1cccnc1 (stereo not drawn) | 0 | 0 | 0 | 41 | 0 | 0
CCOC(=O)[C@]12Cc3c(cc(OC)c(OC)c3OC)[C@H]1N(C)C(=O)c1cc(OC)ccc12 | 15 | - | 0 | 0 | - | 0 | Tn7 DDE conf=0;Tn7 DDE ctr=0

Compound activity deposited in PubChem by several laboratories.
